Test [1] concerns the target T1, Tyrosine-protein kinase ZAP-70 (Homo sapiens) (UniProt P43403).
T1 sequence (whole entry): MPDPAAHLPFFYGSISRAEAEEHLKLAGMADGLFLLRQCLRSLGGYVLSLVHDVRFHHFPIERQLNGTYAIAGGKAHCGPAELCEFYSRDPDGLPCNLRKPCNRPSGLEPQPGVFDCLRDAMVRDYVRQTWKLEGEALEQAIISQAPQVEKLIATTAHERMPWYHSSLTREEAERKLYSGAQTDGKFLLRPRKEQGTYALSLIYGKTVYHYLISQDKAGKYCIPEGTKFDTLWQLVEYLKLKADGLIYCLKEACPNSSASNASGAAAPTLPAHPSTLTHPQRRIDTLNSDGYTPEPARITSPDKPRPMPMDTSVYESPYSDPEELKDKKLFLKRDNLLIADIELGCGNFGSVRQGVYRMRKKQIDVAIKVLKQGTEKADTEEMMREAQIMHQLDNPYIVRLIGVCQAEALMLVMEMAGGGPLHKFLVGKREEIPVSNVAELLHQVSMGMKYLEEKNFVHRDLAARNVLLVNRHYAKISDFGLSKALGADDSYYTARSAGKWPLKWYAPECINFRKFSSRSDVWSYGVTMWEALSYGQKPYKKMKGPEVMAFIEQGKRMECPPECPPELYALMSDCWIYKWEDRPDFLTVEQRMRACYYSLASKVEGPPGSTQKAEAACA
Description: Inhibition of ZAP70 at 10 uM by HTRF assay relative to control. In outline: (§1)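 HTRF kinase assay, one panel of kinases. Inhibitor stock 50 µM in 100% DMSO; tested at 10 µM. ATP and substrate at final levels near Km. Final buffer: 50 mM Hepes/NaOH pH 7.4, 40 µM Na3VO4, 0.005% Tween-20, 1 mM DTT, MnCl2 or MgCl2 at kinase-dependent levels. Started by adding ATP/substrate. Reaction run at room temperature, time varied by kinase. Detection mix in 50 mM Hepes pH 7.4, 0.1% BSA, 150 mM KF, incubated ≥1 h at room temperature. Activity expressed as % of uninhibited control; n=2.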

The target of test [2] is T2, Inhibitor of nuclear factor kappa-B kinase subunit beta (Homo sapiens) (UniProt O14920).
T2 sequence (whole entry): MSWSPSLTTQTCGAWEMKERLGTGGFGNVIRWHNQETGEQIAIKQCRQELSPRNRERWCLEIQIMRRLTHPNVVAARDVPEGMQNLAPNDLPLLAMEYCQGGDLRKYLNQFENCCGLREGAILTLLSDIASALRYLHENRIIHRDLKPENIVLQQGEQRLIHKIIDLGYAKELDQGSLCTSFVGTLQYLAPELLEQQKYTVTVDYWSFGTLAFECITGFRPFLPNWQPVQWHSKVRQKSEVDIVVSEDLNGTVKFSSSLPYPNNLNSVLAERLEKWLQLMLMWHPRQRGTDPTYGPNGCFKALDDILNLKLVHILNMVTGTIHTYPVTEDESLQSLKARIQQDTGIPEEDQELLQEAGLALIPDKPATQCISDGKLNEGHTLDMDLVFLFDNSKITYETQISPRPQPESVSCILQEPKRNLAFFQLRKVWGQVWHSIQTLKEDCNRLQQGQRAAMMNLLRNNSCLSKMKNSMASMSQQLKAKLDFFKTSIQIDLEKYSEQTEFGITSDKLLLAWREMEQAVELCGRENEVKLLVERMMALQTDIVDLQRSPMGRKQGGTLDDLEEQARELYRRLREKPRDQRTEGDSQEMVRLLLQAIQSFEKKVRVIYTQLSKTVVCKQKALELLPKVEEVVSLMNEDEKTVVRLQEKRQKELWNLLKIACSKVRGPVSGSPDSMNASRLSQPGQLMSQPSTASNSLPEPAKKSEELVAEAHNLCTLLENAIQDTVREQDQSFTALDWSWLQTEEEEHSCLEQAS
Description: Inhibition of IKK-beta at 10 uM by HTRF assay relative to control. The method in brief: as §1

Test [3] can be described thus: Inhibition of AMPKalpha at 10 uM by HTRF assay relative to control. In outline: as §1
For test [4], the target named is T3, Tyrosine-protein kinase JAK3 (Homo sapiens) (UniProt P52333).
T3 sequence (whole entry): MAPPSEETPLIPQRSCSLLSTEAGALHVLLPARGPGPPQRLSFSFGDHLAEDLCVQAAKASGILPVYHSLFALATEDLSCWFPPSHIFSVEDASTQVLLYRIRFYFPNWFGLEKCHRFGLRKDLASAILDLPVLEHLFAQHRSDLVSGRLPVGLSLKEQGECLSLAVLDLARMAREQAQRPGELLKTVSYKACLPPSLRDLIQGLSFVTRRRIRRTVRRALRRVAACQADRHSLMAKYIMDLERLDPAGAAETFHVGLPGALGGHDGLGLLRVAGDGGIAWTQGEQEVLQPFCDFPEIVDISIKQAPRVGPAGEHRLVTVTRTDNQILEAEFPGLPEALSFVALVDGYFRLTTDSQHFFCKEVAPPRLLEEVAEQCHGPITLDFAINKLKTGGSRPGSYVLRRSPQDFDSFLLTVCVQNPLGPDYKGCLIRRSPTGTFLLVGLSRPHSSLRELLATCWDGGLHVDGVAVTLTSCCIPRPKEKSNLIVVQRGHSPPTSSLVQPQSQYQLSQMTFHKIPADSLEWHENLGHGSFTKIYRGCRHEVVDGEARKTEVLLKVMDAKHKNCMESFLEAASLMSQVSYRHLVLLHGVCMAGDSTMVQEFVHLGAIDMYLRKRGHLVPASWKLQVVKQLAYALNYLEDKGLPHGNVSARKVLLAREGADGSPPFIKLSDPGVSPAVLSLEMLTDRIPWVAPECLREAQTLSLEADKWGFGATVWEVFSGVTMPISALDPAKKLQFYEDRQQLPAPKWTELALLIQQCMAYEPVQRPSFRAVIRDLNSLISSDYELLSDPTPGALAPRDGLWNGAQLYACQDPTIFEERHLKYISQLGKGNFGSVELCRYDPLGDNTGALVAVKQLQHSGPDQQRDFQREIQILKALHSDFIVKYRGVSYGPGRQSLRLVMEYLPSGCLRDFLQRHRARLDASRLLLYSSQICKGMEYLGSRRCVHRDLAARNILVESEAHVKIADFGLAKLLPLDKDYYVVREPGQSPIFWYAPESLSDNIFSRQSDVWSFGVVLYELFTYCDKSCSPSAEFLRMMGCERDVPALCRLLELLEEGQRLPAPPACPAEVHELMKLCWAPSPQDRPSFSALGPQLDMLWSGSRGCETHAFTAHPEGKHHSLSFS
Description: Inhibition of JAK3 at 10 uM by HTRF assay relative to control. In outline: as §1

Test [5] concerns the target Fibroblast growth factor receptor 1 (Homo sapiens) (UniProt P11362). The test is described as follows: Inhibition of FGFR1 at 10 uM by HTRF assay relative to control. The method in brief: as §1
For test [6], the target named is Ribosomal protein S6 kinase alpha-3 (Homo sapiens) (UniProt P51812). Description: Inhibition of RSK2 at 10 uM by HTRF assay relative to control. In outline:
as §1

Molecules are shown by their SMILES.

Chain of Ribosomal protein S6 kinase alpha-3 (Homo sapiens) (P51812 whole entry): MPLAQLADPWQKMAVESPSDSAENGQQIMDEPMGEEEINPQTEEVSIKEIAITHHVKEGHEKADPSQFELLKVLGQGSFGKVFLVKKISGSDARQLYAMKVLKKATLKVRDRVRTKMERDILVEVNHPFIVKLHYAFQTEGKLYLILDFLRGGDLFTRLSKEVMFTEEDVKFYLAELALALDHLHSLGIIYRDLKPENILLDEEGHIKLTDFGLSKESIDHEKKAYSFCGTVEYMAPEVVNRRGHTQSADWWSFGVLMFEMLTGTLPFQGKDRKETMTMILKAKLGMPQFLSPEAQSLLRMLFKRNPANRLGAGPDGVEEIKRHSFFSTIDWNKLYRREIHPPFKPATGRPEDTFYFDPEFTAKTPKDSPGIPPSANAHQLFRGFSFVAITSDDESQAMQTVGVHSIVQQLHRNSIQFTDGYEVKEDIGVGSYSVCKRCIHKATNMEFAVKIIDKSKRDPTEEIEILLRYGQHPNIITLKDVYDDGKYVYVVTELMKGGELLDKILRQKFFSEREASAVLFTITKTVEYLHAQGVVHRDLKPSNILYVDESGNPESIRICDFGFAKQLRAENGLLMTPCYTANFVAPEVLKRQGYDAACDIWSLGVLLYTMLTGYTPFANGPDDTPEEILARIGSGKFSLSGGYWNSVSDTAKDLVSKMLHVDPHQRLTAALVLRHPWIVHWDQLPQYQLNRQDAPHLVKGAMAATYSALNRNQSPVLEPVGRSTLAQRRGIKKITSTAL
Chain of Fibroblast growth factor receptor 1 (Homo sapiens) (P11362 22-822 limits assumed): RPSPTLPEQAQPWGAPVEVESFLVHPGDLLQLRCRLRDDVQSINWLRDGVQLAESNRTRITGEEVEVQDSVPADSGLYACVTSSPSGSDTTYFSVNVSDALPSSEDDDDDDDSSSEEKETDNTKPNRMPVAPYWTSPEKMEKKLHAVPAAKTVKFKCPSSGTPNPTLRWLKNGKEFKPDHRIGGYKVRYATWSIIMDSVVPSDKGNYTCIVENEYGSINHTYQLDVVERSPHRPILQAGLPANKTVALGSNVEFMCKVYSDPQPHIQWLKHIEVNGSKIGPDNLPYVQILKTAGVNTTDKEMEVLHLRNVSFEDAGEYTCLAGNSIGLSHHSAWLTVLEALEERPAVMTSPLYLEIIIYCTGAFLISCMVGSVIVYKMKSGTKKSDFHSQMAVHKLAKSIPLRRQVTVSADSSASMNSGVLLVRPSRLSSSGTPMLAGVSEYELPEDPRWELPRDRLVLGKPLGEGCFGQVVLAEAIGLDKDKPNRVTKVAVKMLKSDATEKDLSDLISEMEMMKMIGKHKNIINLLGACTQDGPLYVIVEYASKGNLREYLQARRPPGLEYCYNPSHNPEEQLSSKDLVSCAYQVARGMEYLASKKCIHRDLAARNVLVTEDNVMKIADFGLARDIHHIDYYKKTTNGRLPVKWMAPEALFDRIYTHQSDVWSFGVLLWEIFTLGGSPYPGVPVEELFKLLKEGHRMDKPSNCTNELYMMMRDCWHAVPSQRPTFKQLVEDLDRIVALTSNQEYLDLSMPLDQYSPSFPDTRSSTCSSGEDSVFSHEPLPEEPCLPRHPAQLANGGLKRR

As to `CN(CCc1ccccn1)C(=O)[C@@H]1CCCN1c1nccc(Nc2ccccc2)n1`, the inhibition came to 3% in test [1]; 0% in test [2]; 0% in test [3]; 0% in test [4]; 0% in test [5]; 0% in test [6].
For `O=C(NCCc1ccc(O)cc1)c1cccc(Nc2nccc(Nc3ccc4ncsc4c3)n2)c1`, the inhibition came out at 3% in test [1]; 11% in test [2]; 8% in test [3]; 11% in test [4]; 52% in test [5]; 3% in test [6].
Take `COC(=O)C(CO)NC(=O)[C@@H]1CCCN1c1nccc(Oc2cccc(C)c2)n1` (some centres not stated): the inhibition was determined as 0% in test [1]; 1% in test [2]; 0% in test [3]; 0% in test [4]; 0% in test [5]; 0% in test [6].
As for `Cc1cccc(N(C)c2cc(Nc3cccc(C(=O)NCCCn4ccnc4)c3)ncn2)c1`, the inhibition in test [1] was 4%; in test [2] it was 0%; in test [3], 5%; in test [4], 3%; in test [5], 5%; in test [6], 0%.
Take `O=C(c1nc(SCc2ccc(Cl)cc2)n2ccccc12)N1CCN(c2ncnc3c2CN(Cc2ccccc2)CC3)CC1`: the inhibition in test [1] amounted to 3%; in test [2], 2%; in test [3], 1%; in test [4], 3%; in test [5] it was 0%; in test [6], 0%.
As to `CN(CCc1ccccn1)C(=O)c1cccc(Nc2nccc(Nc3ccc4ncsc4c3)n2)c1`, the inhibition in test [1] came out at 13%; in test [2], 36%; in test [3], 16%; in test [4] it was 28%; in test [5], 80%; in test [6], 35%.
With `Cc1cc(C(=O)N2CCN(c3ncnc4c3CN(Cc3ccccc3)CC4)CC2)c(C)n1C`, the inhibition in test [1] worked out at 0%; in test [2], 3%; in test [3], 0%; in test [4] it was 0%; in test [5] it was 0%; in test [6], 0%.
`COc1cccc(Nc2cc(N3CCC[C@H]3C(=O)NCCN3CCCCC3)nc(N)n2)c1`: the inhibition in test [1] worked out at 2%; in test [2], 6%; in test [3], 0%; in test [4] it was 0%; in test [5], 0%; in test [6], 0%.
On to `Cc1cccc(N(C)c2cc(Nc3cccc(C(=O)NCc4ccncc4)c3)ncn2)c1`, for which the inhibition in test [1] is 6%; in test [2] it was 0%; in test [3] it was 0%; in test [4], 0%; in test [5], 0%; in test [6] it was 3%.
For the compound `CN(C)CC(C)(C)CNC(=O)C1CCN(c2cc(N3CCOCC3)nc(N)n2)CC1`, the inhibition came out at 8% in test [1]; 6% in test [2]; 11% in test [3]; 0% in test [4]; 21% in test [5]; 0% in test [6].
As to `Cc1cccc(N(C)c2cc(N3CCN(C(=O)Cc4c[nH]c5ccccc45)CC3)ncn2)c1`, the inhibition in test [1] stood at 2%; in test [2], 3%; in test [3], 3%; in test [4], 0%; in test [5], 5%; in test [6] it was 0%.
In the case of `CC(=O)CCCCC(=O)N1CCN(c2nccc(Oc3cccc(C)c3)n2)CC1`, the inhibition in test [1] was 0%; in test [2], 4%; in test [3], 9%; in test [4], 0%; in test [5], 11%; in test [6] it was 0%.
In the case of `CN(C)CC(C)(C)CNC(=O)[C@@H]1CCCN1c1nccc(Nc2ccccc2)n1`, the inhibition came out at 1% in test [1]; 5% in test [2]; 10% in test [3]; 0% in test [4]; 4% in test [5]; 0% in test [6].
`Cc1cccc(CN2CCN(c3cc(N(C)c4cccc(C)c4)ncn3)CC2)c1`: the inhibition in test [1] amounted to 4%; in test [2], 1%; in test [3], 4%; in test [4], 6%; in test [5] it was 5%; in test [6], 0%.
For the compound `CN(C)c1ccc(C(=O)N2CCN(c3ncnc4c3CN(Cc3ccccc3)CC4)CC2)c2ccccc12`, the inhibition turned out to be 2% in test [1]; 1% in test [2]; 0% in test [3]; 7% in test [4]; 19% in test [5]; 0% in test [6].
Turning to `COc1cccc(Nc2cc(Nc3cccc(C(=O)NCCCn4ccnc4)c3)nc(N)n2)c1`, the inhibition in test [1] came to 6%; in test [2], 4%; in test [3], 8%; in test [4], 11%; in test [5], 6%; in test [6], 0%.
Regarding `COC[C@@H]1CCCN1C(=O)C1CCCN1c1cc(Nc2cccc(Br)c2)ncn1` (some centres not stated), the inhibition worked out at 0% in test [1]; 1% in test [2]; 0% in test [3]; 8% in test [4]; 0% in test [5]; 0% in test [6].

Values taken from ChEMBL document CHEMBL1150387, “Development and experimental validation of a docking strategy for the generation of kinase-targeted libraries” (J Med Chem, 2008).
